Results: PubChem BioAssay AID504383 (The Scripps Research Institute Molecular Screening Center, 2011)
“And” between values parts separate entries of the source, which are not always exact repeats. Identical values can stand only once. Among all 2,500 compounds or so, about 1,200 (48%) were called active.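 How the source made its calls: active means mean activation above the low control average plus 3 SD, as set in the primary screen (cut at about 12% in these data); inactive means the rest.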 The set was probably picked from earlier hits. This is one part of the list. The source holds several records for some structures; these can differ, active in one and inactive in another.

Target: Troponin I, cardiac muscle (Homo sapiens) + Troponin T, cardiac muscle (Homo sapiens) + Troponin C, slow skeletal and cardiac muscles (Homo sapiens) (UniProt P19429+P45379+P63316)
Experiment: cardiac RTF calcium sensitivity activators, confirmation, biochemical, IANBD-TnC fluorescence, triplicate (AID 504383);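 further: 0% = DMSO at 0.472 mM calcium and 100% = DMSO at 2.9 mM calcium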
Conditions: IANBD-labeled cardiac RTF, Ca2+ sensitivity fluorescence; at 7.2 µM; stronger effect = higher value; scaled from EC20 to saturating calcium; tested at EC20 calcium, 0.472 mM
Outline: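 Assay system: labelled regulated thin filaments / Timing: 15 min at 25 °C / Detection: fluorescence intensity of labelled filaments / Measure: fluorescence gain scaled between EC20 and EC100 calcium controls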

activation, active:
Cc1cc(C)n(-c2nc3ccccc3nc2Nc2ccc3[nH]c(=O)[nH]c3c2)n1 15.9%, C/C(=N\Nc1ccc([N+](=O)[O-])cc1[N+](=O)[O-])c1cccnc1 17%, COc1ccc(C2=NN(C(=O)COC(=O)c3ccc(NC(=O)CC#N)cc3)C(c3ccco3)C2)cc1 (configuration not stated) 14.7%, CC(=O)Nc1ccc(NC(=O)C(C)OC(=O)/C(C#N)=C/c2ccc(N(C)C)cc2)cc1 (configuration not stated) 17%, COc1ccc(N(C(=O)c2ccc(C)cc2)S(=O)(=O)c2cccs2)cc1 175%, CCCCCCn1c(=O)[nH]c2nc3cc(N)c(C)cc3nc2c1=O 158%, COC(=O)C[n+]1cccc2ccccc21 212%, CCCCCCN1C=CC(=C/C=C(\C#N)C(=O)OCC)C=C1 501%, COc1ccc(Cl)cc1NC(=O)CN(C)C(=O)c1ccc(N2CCCCCC2)c([N+](=O)[O-])c1 59.6%, c1ccc(CCC2=NCCn3cccc32)cc1 15.8%, CCOC(=O)c1cc2n(c1N)-c1ccccc1C2=O 71.8%, CN(C(=O)C1CCC1C(=O)O)c1nc(-c2ccc(Cl)s2)cs1 (configuration not stated) 176%, COc1ccc(Br)cc1S(=O)(=O)Nc1ncccc1C 68.3%, CC1(C)CC(=O)C=C(Nc2ccccc2N)C1 31.4%, CC(Sc1nnc(NCc2ccccc2)s1)C(=O)Nc1ccc2c(c1)C(=O)c1ccccc1C2=O (configuration not stated) 137%, COCCCNc1c2c3c(cccc3[nH]c1=O)C(=O)c1ccccc1-2 13.2%, COc1ccc(C2c3ccc(O)cc3Oc3ncn(CCN4CCOCC4)c(=N)c32)cc1OC (configuration not stated) 23%, CC(C)(C)OC(=O)[C@H](Cc1ccccc1)NC(=O)c1nc[nH]c1C(=O)NCc1ccccc1 25.1%, COc1ccccc1/C=C/C=C1\Oc2c(ccc(O)c2CN(C)C)C1=O 24.3%, COc1cc(OC)cc(-c2c(-c3cccs3)c3cc(-c4ccc(SC)cc4)ccc3n2C)c1 25.8%, Cc1cc(C(=O)COc2cccc3cccnc23)c(C)n1C 60.1%, CCOc1ccc(C(=O)NCC(=O)Nc2ncccc2C)cc1OCC 16.6%, COc1ccc(C2c3ccc(O)cc3Oc3ncn(Cc4ccco4)c(=N)c32)cc1 (configuration not stated) 15.9%, Cc1cc(/C=C2\NC(=S)N(C)C2=O)ccc1N1CCCC1 26.1%, CN(C)c1ccc(/C=C/c2nc3ccccc3c(=O)n2CCO)cc1 398%, c1ccc(-c2cn3nc4c(nc3n2)CCCC4)cc1 48.2%, Cc1c(Cl)c([N+](=O)[O-])nn1CC(=O)N1CCN(C23CC4CC(CC(C4)C2)C3)CC1 12%, Cc1ccccc1-n1c(O)c(/C=C/C=Nc2ccccc2)c(=O)[nH]c1=O 19.4%, Cc1occc1C(=O)N=Nc1c(O)n(C)c2ccccc12 15.2%, CC(=O)c1ccc(NC(=O)C2CCCN(S(=O)(=O)c3c(C)[nH]c(=O)[nH]c3=O)C2)cc1 (configuration not stated) 58.6%, CCn1c(=O)c(C(=O)CN2CCCc3ccccc32)c(N)n(Cc2ccccc2)c1=O 60%, COc1ccc(CN2CCN(C(=O)c3ccccc3F)CC2)c(OC)c1OC 44.3%, CCCCCn1nc(-c2ccccc2)c2nc3ccccc3nc21 54.7%, Nc1ccc2c(c1)C/C(=C/c1ccco1)C2=O 22%, CCN1CCN(Cc2c(O)ccc3c2O/C(=C\c2ccccc2)C3=O)CC1 17.9%, Cc1cc(C)c(C#N)c(Sc2nnnn2-c2ccccc2)n1 27.6%, CC(O)c1cccc(N=Cc2ccc3ccccc3c2O)c1 (configuration not stated) 13.9%, O=C(CCc1nc2sc3c(c2c(=O)[nH]1)CCCC3)Nc1ccccc1Cl 84.3%, CC[n+]1ccc(/C=C/c2c[nH]c3ccccc23)cc1 167%, CCOc1ccc(Cn2c3ccc(OC)cc3c3nc4ccccc4nc32)cc1 81.5%, COc1ccc(S(=O)(=O)N2CN(Cc3ccco3)c3nc4ccccc4nc32)cc1 127%

activation, 1.95% (inactive) and 33.7% (active):
CN1CCC2(CC1)C1CN(C)CC=C1C(C#N)=C(N)C2(C#N)C#N (configuration not stated)

activation, inactive:
Cc1ccc(S(=O)(=O)/N=C2/NC(=O)/C(=C/c3cc([N+](=O)[O-])ccc3O)S2)cc1 4.75%, COc1ccc(C2=NS(=O)(=O)N(C)C(C(=O)NC3CCCC3)=C2)cc1 -1.79%, COc1ccc(NC(=O)C(c2ccc(C)cc2)N(C)C(=O)Cc2cccs2)cc1 (configuration not stated) 6.31%, N#C/C(=C\c1ccc(N2CCOCC2)o1)C(=O)NCC1CCCO1 (configuration not stated) -0.28%, CCOc1ccccc1C1C(C#N)=C(N)SC(N)=C1C#N 5.25%, CC1=C(C(=O)N(C)C)C(c2ccc(C)s2)NC(=S)N1 (configuration not stated) 0.74%, COc1ccccc1-c1sc2ccccc2c1-c1ccc(Br)nc1 -1.06%, O=C(O)C1CC(O)CN1C(=O)c1ccco1 (configuration not stated) 5.9%, CC(=O)NC(Cc1ccc(F)c(F)c1)C(=O)NC1CCN(S(=O)(=O)c2ccc(C)cc2)CC1 (configuration not stated) 6.59%, N#C/C(=C/c1ccc(N2CCOCC2)o1)c1nc2ccccc2[nH]1 11.4%, CN(C)c1ccc(/C=N/NC(=O)c2cnc3ccccc3c2)cc1 6.1%, COc1ccc2[nH]c3c(c2c1)CCN1C(=O)C(CC(=O)NCCCn2ccnc2)C[C@H](C(=O)N2CCCCC2)[C@@]31C (some centres not stated) 6.39%, COc1cc2nc(/C=C/c3ccc(N(C)C)cc3)sc2cc1SC -0.52%, COc1ccccc1Nc1nc(N2CCOCC2)nc(N2CCOCC2)n1 7.77%, C=CCN1C=CC(=C/C=C(/C#N)C(=O)OCC)C=C1 4.84%, CN1C(=CC=C2C=C(I)C(=O)C(I)=C2)C(C)(C)c2ccccc21 4.78%, CCC(=O)N/C(=N/c1nc(C)cc(C)n1)Nc1ccccc1 7.51%, CC(=O)OCCn1c2nc(=O)[nH]c(=O)c-2nc2cc(C)c(C)cc21 1.76%, O=C1/C(=C/c2c[nH]c3ccccc23)CCC/C1=C\c1c[nH]c2ccccc12 7.19%, CC1=Nc2ccccc2/C1=C/c1nc(-c2ccc(C)s2)oc1O 7.81%, COc1ccc(C2C(C(=O)c3cccs3)=C(O)C(=O)N2c2nnc(C)s2)cc1OC (configuration not stated) 7.86%, CN1CC=C2C(C#N)=C(N)C(C#N)(C#N)C(c3ccsc3)C2C1 (configuration not stated) 7.36%, CCOc1ccc(NC(=O)C2CC(=O)N=C(N)S2)cc1 (configuration not stated) 4.04%, O=C(CCC1CCCN(C(=O)C2=CCCC2)C1)N1CCN(c2ccccn2)CC1 (configuration not stated) 4.61%, Cc1cc(C)n2nc(SCC(=O)N(C)Cc3ccccc3)nc2n1 -3.59%, Cc1cc(S(=O)(=O)Nc2c(C)nn(C)c2C)c(Cl)cc1Cl 10.6%, Nc1ccc(CCNc2ncnc3c2ncn3[C@@H]2O[C@H](CO)[C@@H](O)[C@H]2O)cc1 7.47%, N#CC1=C(N)SC(N)=C(C#N)C1c1cccc(O)c1 6.27%, O=C(NCc1csc2ccccc12)Nc1cc(Cl)cc(Cl)c1 7.6%, CC(C)(C)c1ccc(C(=O)NC(=S)Nc2ccc(N3CCOCC3)cc2)cc1 0.7%, Cc1c(N2C(=O)/C(=C\c3ccc(N(C)C)cc3)N(C)C2=S)c(=O)n(-c2ccccc2)n1C 6.77%, NC(=O)NC(Cc1ccccc1)C(=O)NCC1(N2CCCCC2)CCCCC1 (configuration not stated) 9.4%, O=C1CCCC(=NNC(=O)c2cc3ccccc3cc2O)C1 8.36%, Cc1ccc(O)c(C(=O)c2cc(C#N)c(=O)n(-c3nccs3)c2)c1 8.02%, COC(=O)CCC(=O)OC1(C)C(=O)C2=CN(Cc3ccc(OC)cc3)C(c3ccc(OC)cc3)=CC2=C(Br)C1=O (configuration not stated) 6%, COc1ccc(-n2c(O)c(/C=N/NS(=O)(=O)c3cc(C)ccc3C)c3ccccc3c2=O)cc1OC 10.9%, COc1ccc(OC)c(NC(=O)c2cc(S(=O)(=O)N(C)C)ccc2N2CCCC2)c1 7.08%, Nc1nnnn1/N=C/c1cc(Cl)cc(Cl)c1O 11%, CCOC(=O)C(C(=O)Nc1cccc(C)n1)C1CCCCC1 (configuration not stated) 7.01%, COc1cc(/C=C2\SC(=Nc3ccccc3)NC2=O)cc(Cl)c1O 3.89%, CN1CCN(S(=O)(=O)c2cccc(C(=O)Oc3cccc(Br)c3)c2)CC1 11.4%, O=C1CCNc2ccc(-c3ccccc3)cc21 7.84%, N#C/C(=C/c1ccc(N2CCOCC2)o1)c1ccc(Cl)cc1 9.77%, CN1CCCc2cc3c(C(F)(F)F)cc(=O)oc3nc21 10.7%, NC(=O)C1(NC(=O)[C@@H]2CC3(CC(c4cccc(NC(=O)[C@@H]5CCC(=O)N5)c4)=NO3)CN2C(=O)c2ccccc2)CC1 (some centres not stated) 9.17%, Oc1ccc2ccccc2c1C=NCc1cn2ccsc2n1 3.76%, CCC12OC(=N)C(C#N)(C1C)C(C#N)(C#N)C(c1ccccc1)O2 (configuration not stated) 2.9%, Cc1cccc(C)c1-n1c(C)nn(-c2ncc(C(F)(F)F)cc2Cl)c1=O 2.27%, COc1cc(NC(=O)CSc2nc3ccccc3n2-c2ccccc2)c(C)cc1[N+](=O)[O-] 6.07%, FC(F)(F)c1ccc(-c2nc(=S)[nH][nH]2)cc1 8.3%, CCN1C(=O)c2cccc3c(N)ccc(c23)C1=O 5.33%, CN1c2ccc(C=O)c3c(C=O)ccc(c23)N(C)C1(C)C 1.58%, Cc1cccc(C)c1NC(=O)CNC(=O)Cc1ccc(Br)cc1 10.9%, COc1ccc2c(n1)Sc1nc3ccccc3nc1N2 6.52%, CCOC(=O)C1C(=O)C=C(/C=C/c2ccc(N(C)C)cc2)CC1c1ccccc1 (configuration not stated) 5.48%
